Experimental data collected from several papers.
CDK7 with cyclin H: Cyclin-dependent kinase 7, with cyclin H (CDK7, Homo sapiens, UniProt P50613)
CDK7: Cyclin-dependent kinase 7 (CDK7, Homo sapiens, UniProt P50613)

SMILES	target	assay	conditions	measurement	result
COc1cc2occc2c2oc(=O)ccc12	CDK7 with cyclin H	enzyme activity, inhibitor, ADP detection	10 µM	inhibition	-29.9%
CCN1CCN(Cc2ccc(C(=O)Nc3ccc(C)c(Oc4ccc5c(c4)CC(=O)N5)c3)cc2C(F)(F)F)CC1	CDK7	binding, competition with immobilised ligand	1 µM	remaining binding	84%
Nc1ncc(-c2nc(N3CCOCC3)nc(N3CCOCC3)n2)c(C(F)F)n1	CDK7	binding, competition with immobilised ligand	10 µM	remaining binding	56%
Cn1cncc1[C@](O)(COc1ccc(C#N)cc1-c1ccc(OC(F)(F)F)cc1)c1ccc(C#N)cc1	CDK7	cell-free assay, competition with immobilised ligand	1 µM	remaining binding	95%
C[C@]12CC[C@H](O)CC1=CC[C@@H]1[C@@H]2CC[C@]2(C)C(=O)CC[C@@H]12	CDK7 with cyclin H	enzyme activity, inhibitor, ADP detection	10 µM	inhibition	-2%
Cn1cc(-c2cc(F)cc(N3CCn4c(cc5c4CCCC5)C3=O)c2CO)cc(Nc2ccc(N3CCN(C4COC4)CC3)cn2)c1=O	CDK7 with cyclin H	enzyme activity, inhibitor	0.1 µM	inhibition	4%
COc1ncccc1-c1cnn2ccc(N3CCN(C(=O)OC(C)C)CC3)nc12	CDK7	binding, competition with immobilised ligand	1 µM	remaining binding	100%
Cc1nn(C)cc1-c1nc2c(N3CCN(Cc4ccc(Cl)cc4)CC3)c(Cl)cnc2[nH]1	CDK7	binding, competition with immobilised ligand	1 µM	remaining binding	100%
CNC(=O)Oc1ccc2c(c1)[C@]1(C)CCN(C)[C@@H]1N2C	CDK7 with cyclin H	enzyme activity, inhibitor, ADP detection	10 µM	inhibition	-4.5%
Cn1cc(-c2cccc(N3CCc4c(sc5c4CC(C)(C)C5)C3=O)c2CO)cc(Nc2ccncn2)c1=O	CDK7 with cyclin H	enzyme activity, inhibitor	1 µM	inhibition	-11%
